Reference: ChEMBL document CHEMBL4689842, “EUbOPEN Chemogenomics Library wave 1” (2021)
“And” between values parts separate entries of the source, which are not always exact repeats. Identical values can stand only once.

Key:
Type in all cases: toxicity, cell-based
U2OS = assay: Incucyte cell viability with U2OS; conditions: human, 10 µM, compound concentration 10 uM; also: filed as whole numbers so only -1 and 0 and 1 occur
Fibroblast [1] = assay: Incucyte cell viability with human fibroblast; conditions: 10 µM, compound concentration 10 uM; also: filed as whole numbers so only -1 and 0 and 1 occur
HEK-293T = assay: Incucyte cell viability with HEK293T; conditions: human, 10 µM, compound concentration 10 uM; also: filed as whole numbers so only -1 and 0 and 1 occur
Fibroblast [2] = assay: Multiplex assay against human fibroblast
Summary of the method: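 Per cents of healthy-nucleus cells form the tubulin, mitochondrial-mass and membrane-permeability phenotype values. Live cells were stained at seeding with Hoechst33342, BioTracker Green Microtubule Cytoskeleton Dye, MitoTracker Red and Annexin V Alexa Fluor 680. After compound addition they were imaged on a CQ1 microscope at 37°C and 5% CO2, and CellPathfinder machine-learning gating split them into Hoechst high-intensity objects or normal cells, normal cells into healthy, pyknosed or fragmented nuclei, and pyknosed cells into mitotic or apoptotic.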

[3] = 0 h, replicate number 1, timepoint 0 hours
[4] = 6 h, replicate number 1, timepoint 6 hours
[5] = 12 h, replicate number 1, timepoint 12 hours
[6] = 18 h, replicate number 1, timepoint 18 hours
[7] = 24 h, replicate number 1, timepoint 24 hours
[8] = 12 h, 1 µM, compound concentration 1 uM, replicate 1
[9] = 12 h, 1 µM, compound concentration 1 uM, replicate 2
[10] = 12 h, 10 µM, compound concentration 10 uM, replicate 1
[11] = 12 h, 10 µM, compound concentration 10 uM, replicate 2
[12] = 24 h, 1 µM, compound concentration 1 uM, replicate 1
[13] = 24 h, 1 µM, compound concentration 1 uM, replicate 2
[14] = 24 h, 10 µM, compound concentration 10 uM, replicate 1
[15] = 24 h, 10 µM, compound concentration 10 uM, replicate 2
[16] = 48 h, 10 µM, compound concentration 10 uM, replicate 1
[17] = 48 h, 10 µM, compound concentration 10 uM, replicate 2

## CC(C)Oc1ccc(C(=O)N[C@H](CNC(=O)CN(C)C)Cc2ccc(-c3cn4cccc([C@H](C)O)c4n3)cc2)cc1Cl [GSK-923295A]
U2OS; [3]
  Growth Rate: 0
U2OS; [4]
  Growth Rate: 0
U2OS; [5]
  Growth Rate: 0
U2OS; [6]
  Growth Rate: 0
U2OS; [7]
  Growth Rate: 0
Fibroblast [1]; [3]
  Growth Rate: 0
Fibroblast [1]; 0 h, replicate number 2, timepoint 0 hours
  Growth Rate: 1
Fibroblast [1]; [4]
  Growth Rate: 0
Fibroblast [1]; [5]
  Growth Rate: 0
Fibroblast [1]; [6]
  Growth Rate: 0
Fibroblast [1]; [7]
  Growth Rate: 0
HEK-293T; [3]
  Growth Rate: 0
HEK-293T; 6 h, replicate number 2, timepoint 6 hours
  Growth Rate: 0
HEK-293T; [5]
  Growth Rate: 0
HEK-293T; [6]
  Growth Rate: 0
HEK-293T; [7]
  Growth Rate: 0
Fibroblast [2]; [8]
  Population Apoptotic (%): 71%
  Population Fragmented Nuclei (%): 32%
  Population Healthy Nuclei (%): 48%
  Population Hoechst High Intensity Objects (%): 12%
  Population Membrane Permeable-Phenotype (%): 9%
  Population Mitochondria Different-Phenotype (%): 5%
  Population Mitotic Cells (%): 28%
  Population Normal (%): 87%
  Population Pyknosed Nuclei (%): 18%
  Population Tubulin-Different-Phenotype (%): 20%
  Total Cell Count: 256
Fibroblast [2]; [9]
  Population Apoptotic (%): 100%
  Population Fragmented Nuclei (%): 49%
  Population Healthy Nuclei (%): 43%
  Population Hoechst High Intensity Objects (%): 31%
  Population Mitochondria Different-Phenotype (%): 31%
  Population Mitotic Cells (%): 0%
  Population Normal (%): 68%
  Population Pyknosed Nuclei (%): 7%
  Population Tubulin-Different-Phenotype (%): 40%
  Total Cell Count: 74
Fibroblast [2]; [10]
  Population Apoptotic (%): 53% and 65%
  Population Fragmented Nuclei (%): 34% and 27%
  Population Healthy Nuclei (%): 34% and 50%
  Population Hoechst High Intensity Objects (%): 30% and 28%
  Population Mitochondria Different-Phenotype (%): 11% and 7%
  Population Mitotic Cells (%): 46% and 34%
  Population Normal (%): 69% and 71%
  Population Pyknosed Nuclei (%): 30% and 21%
  Population Tubulin-Different-Phenotype (%): 82% and 59%
Fibroblast [2]; [11]
  Population Apoptotic (%): 75% and 30%
  Population Healthy Nuclei (%): 28% and 73%
  Population Membrane Permeable-Phenotype (%): 42% and 30%
  Population Mitotic Cells (%): 25% and 69%
  Population Normal (%): 65% and 97%
  Population Pyknosed Nuclei (%): 16% and 17%
  Population Tubulin-Different-Phenotype (%): 92% and 100%
  Total Cell Count: 75 and 76
Fibroblast [2]; [12]
  Population Apoptotic (%): 65%
  Population Fragmented Nuclei (%): 27%
  Population Healthy Nuclei (%): 58%
  Population Hoechst High Intensity Objects (%): 18%
  Population Membrane Permeable-Phenotype (%): 6%
  Population Mitochondria Different-Phenotype (%): 7%
  Population Mitotic Cells (%): 34%
  Population Normal (%): 81%
  Population Pyknosed Nuclei (%): 14%
  Population Tubulin-Different-Phenotype (%): 10%
  Total Cell Count: 266
Fibroblast [2]; [13]
  Population Apoptotic (%): 100%
  Population Fragmented Nuclei (%): 58%
  Population Healthy Nuclei (%): 34%
  Population Hoechst High Intensity Objects (%): 26%
  Population Membrane Permeable-Phenotype (%): 10%
  Population Mitochondria Different-Phenotype (%): 15%
  Population Mitotic Cells (%): 0%
  Population Normal (%): 73%
  Population Pyknosed Nuclei (%): 6%
  Population Tubulin-Different-Phenotype (%): 25%
  Total Cell Count: 79
Fibroblast [2]; [14]
  Population Apoptotic (%): 64% and 60%
  Population Fragmented Nuclei (%): 34% and 27%
  Population Healthy Nuclei (%): 44% and 54%
  Population Hoechst High Intensity Objects (%): 34% and 39%
  Population Membrane Permeable-Phenotype (%): 26% and 10%
  Population Mitochondria Different-Phenotype (%): 26% and 11%
  Population Mitotic Cells (%): 35% and 39%
  Population Normal (%): 65% and 60%
  Population Pyknosed Nuclei (%): 20% and 17%
  Population Tubulin-Different-Phenotype (%): 76% and 61%
Fibroblast [2]; [15]
  Population Apoptotic (%): 75% and 35%
  Population Healthy Nuclei (%): 35% and 64%
  Population Mitochondria Different-Phenotype (%): 96%
  Population Mitotic Cells (%): 25% and 65%
  Population Normal (%): 50% and 97%
  Population Pyknosed Nuclei (%): 9% and 24%
  Population Tubulin-Different-Phenotype (%): 73% and 100%
  Total Cell Count: 83 and 72
Fibroblast [2]; [16]
  Population Apoptotic (%): 71%
  Population Fragmented Nuclei (%): 35%
  Population Healthy Nuclei (%): 50%
  Population Hoechst High Intensity Objects (%): 46%
  Population Membrane Permeable-Phenotype (%): 11%
  Population Mitochondria Different-Phenotype (%): 7%
  Population Mitotic Cells (%): 28%
  Population Normal (%): 53%
  Population Pyknosed Nuclei (%): 13%
  Population Tubulin-Different-Phenotype (%): 65%
  Total Cell Count: 96
Fibroblast [2]; [17]
  Population Apoptotic (%): 57%
  Population Fragmented Nuclei (%): 32%
  Population Healthy Nuclei (%): 55%
  Population Hoechst High Intensity Objects (%): 35%
  Population Membrane Permeable-Phenotype (%): 9%
  Population Mitochondria Different-Phenotype (%): 6%
  Population Mitotic Cells (%): 42%
  Population Normal (%): 64%
  Population Pyknosed Nuclei (%): 11%
  Population Tubulin-Different-Phenotype (%): 71%
  Total Cell Count: 281
